From ChEMBL document CHEMBL4627265, “Optimization of 8-oxoadenines with toll-like-receptor 7 and 8 activity” (Bioorg Med Chem Lett, 2020)
The source made the active and inactive calls. The rule behind the calls is not given here.

What was measured:
Format in all cases: cell-based
[1] = molecular target: T1, Toll-like receptor 8 (Homo sapiens) (UniProt Q9NR97); assay: Agonist activity at TLR8 in human PBMC assessed as induction of myeloid dendritic cell maturation by measuring HLA-DR level at 0.1 uM after 6 hrs by flow cytometry
T1 sequence (whole entry): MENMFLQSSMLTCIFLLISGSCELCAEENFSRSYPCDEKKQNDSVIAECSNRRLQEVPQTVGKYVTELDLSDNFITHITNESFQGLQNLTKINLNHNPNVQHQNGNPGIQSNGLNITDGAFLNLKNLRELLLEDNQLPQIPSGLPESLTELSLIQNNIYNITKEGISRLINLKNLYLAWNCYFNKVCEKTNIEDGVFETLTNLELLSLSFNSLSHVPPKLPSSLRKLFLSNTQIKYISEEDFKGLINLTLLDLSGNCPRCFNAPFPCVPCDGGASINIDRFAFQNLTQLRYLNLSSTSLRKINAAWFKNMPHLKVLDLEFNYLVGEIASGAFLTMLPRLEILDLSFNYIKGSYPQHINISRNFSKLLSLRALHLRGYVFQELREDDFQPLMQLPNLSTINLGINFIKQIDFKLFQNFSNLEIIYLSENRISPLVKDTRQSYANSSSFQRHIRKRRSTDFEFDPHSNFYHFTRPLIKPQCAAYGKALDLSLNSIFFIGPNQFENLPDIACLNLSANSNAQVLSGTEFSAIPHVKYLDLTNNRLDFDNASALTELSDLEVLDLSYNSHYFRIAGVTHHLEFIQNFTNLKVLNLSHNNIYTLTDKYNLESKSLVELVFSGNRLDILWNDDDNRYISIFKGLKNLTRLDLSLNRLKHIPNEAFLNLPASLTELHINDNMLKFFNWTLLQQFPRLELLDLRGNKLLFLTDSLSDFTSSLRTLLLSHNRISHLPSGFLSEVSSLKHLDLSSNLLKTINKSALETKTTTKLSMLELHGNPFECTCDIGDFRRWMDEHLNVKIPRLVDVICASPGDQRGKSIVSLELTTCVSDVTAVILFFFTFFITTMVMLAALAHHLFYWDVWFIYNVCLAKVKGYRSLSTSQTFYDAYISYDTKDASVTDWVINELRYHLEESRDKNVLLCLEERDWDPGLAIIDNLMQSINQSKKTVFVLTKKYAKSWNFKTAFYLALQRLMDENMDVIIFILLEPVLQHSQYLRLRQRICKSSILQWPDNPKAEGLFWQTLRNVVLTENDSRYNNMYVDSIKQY
Summary of the method: (§1)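 hPBMCs stimulated 6 h at a single 0.1 μM dose; HLA-DR, MHC-I, CD80 and CD86 on mDCs and pDCs measured by flow cytometry, expressed as fold change versus unstimulated cells. Mean ± SD of three independent experiments in three different donors.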

[2] = molecular target: T2, Toll-like receptor 7 (Homo sapiens) (UniProt Q9NYK1); assay: Agonist activity at TLR7 in human PBMC assessed as induction of plasmacytoid dendritic cell maturation by measuring MHC-1 level at 0.1 uM after 6 hrs by flow cytometry; summary of the method: as §1
T2 sequence (whole entry): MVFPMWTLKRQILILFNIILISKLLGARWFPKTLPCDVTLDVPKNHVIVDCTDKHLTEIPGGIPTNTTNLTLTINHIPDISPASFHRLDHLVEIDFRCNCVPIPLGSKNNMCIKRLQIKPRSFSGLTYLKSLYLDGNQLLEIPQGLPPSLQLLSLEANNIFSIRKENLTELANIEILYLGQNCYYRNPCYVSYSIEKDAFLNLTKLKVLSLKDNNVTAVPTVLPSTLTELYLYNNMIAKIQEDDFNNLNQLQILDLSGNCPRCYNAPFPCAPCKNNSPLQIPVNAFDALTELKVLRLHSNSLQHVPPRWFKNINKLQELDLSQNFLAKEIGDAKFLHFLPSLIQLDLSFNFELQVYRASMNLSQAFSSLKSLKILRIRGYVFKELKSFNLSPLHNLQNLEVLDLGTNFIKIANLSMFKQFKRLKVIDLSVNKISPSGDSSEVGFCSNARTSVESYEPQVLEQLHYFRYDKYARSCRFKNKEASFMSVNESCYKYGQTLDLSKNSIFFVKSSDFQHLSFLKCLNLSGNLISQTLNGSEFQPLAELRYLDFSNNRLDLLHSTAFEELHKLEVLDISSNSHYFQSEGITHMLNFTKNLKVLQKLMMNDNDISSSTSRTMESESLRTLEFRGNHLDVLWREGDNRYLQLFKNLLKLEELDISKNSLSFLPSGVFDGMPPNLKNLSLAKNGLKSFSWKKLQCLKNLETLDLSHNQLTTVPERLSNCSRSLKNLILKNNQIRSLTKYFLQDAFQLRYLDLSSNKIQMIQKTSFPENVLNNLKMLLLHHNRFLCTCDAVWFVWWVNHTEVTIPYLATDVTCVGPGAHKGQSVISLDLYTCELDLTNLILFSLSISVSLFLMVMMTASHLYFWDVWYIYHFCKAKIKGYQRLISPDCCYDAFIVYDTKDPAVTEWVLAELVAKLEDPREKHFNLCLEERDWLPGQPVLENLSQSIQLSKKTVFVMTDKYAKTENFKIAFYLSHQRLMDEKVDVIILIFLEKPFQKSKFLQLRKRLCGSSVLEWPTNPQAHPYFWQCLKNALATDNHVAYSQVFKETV

Toll-like receptor 7 = molecular target: T3, Toll-like receptor 7 (Homo sapiens, UniProt Q9NYK1); assay: Agonist activity at human TLR7 expressed in HEK293 cells assessed as induction of NFKappaB activity after 24 hrs by SEAP reporter gene assay
T3 sequence (Q9NYK1 whole entry): T2 sequence (whole entry)
Summary of the method: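 HEK293 cells stably transfected with hTLR7 or hTLR8 plus an NFκB-driven SEAP reporter, treated 24 h with compound over a μM range; SEAP secretion read out. EC50 as mean ± SD of three (TLR7) or four (TLR8) independent experiments.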

## Nc1nc(OCCCCO)nc2c1[nH]c(=O)n2CC1CCNCC1
[1]
  Activity: inactive
[2]
  Activity: inactive
Toll-like receptor 7
  EC50: > 500 µM
